Measured values reported in ChEMBL document CHEMBL1649368, “Novel isatinyl thiosemicarbazones derivatives as potential molecule to combat HIV-TB co-infection” (Eur J Med Chem, 2011).
≈ marks a conversion by molar mass, not a printed value.

How the values were obtained:
[1] = Cytotoxicity against human MT4 cells after 5 days by spectrophotometry; assay type: cell-based
Outline: (§1)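 MT-4 cells were grown in RPMI-1640 DM with 10% heat-inactivated calf serum and gentamicin. HIV-1 IIIB (100 CCID50) or mock infection was run in parallel with compounds in triplicate, at 37 °C and 5% CO2 for 5 days. Viability was read by MTT spectrophotometry. EC50 was the 50% reduction in virus cytopathic effect; CC50 was the 50% loss of mock-infected cell viability.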

[2] = test system: Mycobacterium tuberculosis; experiment: Antimycobacterial activity against Mycobacterium tuberculosis H37Ra by agar dilution method; assay type: functional
Outline: (§2)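 Log-phase MTB was tested by agar dilution on Middlebrook 7H11 with OADC, following NCCLS guidance. MIC was the lowest concentration giving complete growth inhibition, determined in triplicate.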

[3] = test system: Human immunodeficiency virus 1; experiment: Antiviral activity against HIV1 3B infected in human MT4 cells assessed as protection against virus-induced cytopathogenicity after 5 days by microtiter plate analysis; assay type: functional, organism-based; conditions: Human immunodeficiency virus 1, 3B, MT4, 120 h; outline: as §1
[4] = test system: Mycobacterium tuberculosis; experiment: Antimycobacterial activity against Mycobacterium tuberculosis H37Ra assessed as inhibition of bacterial growth in dormant phase; assay type: functional
Outline: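 MTB grown in 7H9 with glycerol, OADC and Tween 80 at 37 °C with rolling to OD600 ~0.6, then washed and held in PBS 6 weeks at 37 °C. Starved cells (~1×10^7 in 1 mL PBS) were exposed to compounds in DMSO at various concentrations for 7 days with shaking. After washing, dilutions were plated on antibiotic-free 7H11 and counted after 4 weeks. MIC was complete growth inhibition, in triplicate.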

[5] = test system: Mycobacterium tuberculosis; experiment: Antimycobacterial activity against Mycobacterium tuberculosis H37Ra assessed as inhibition of bacterial growth in log phase by agar dilution method; assay type: functional; outline: as §2

Compound | CC50 at 120 h [1] | MIC [2] | EC50 [3] | MIC [4] | MIC [5]
CONC(=S)N/N=C1\C(=O)N(CN2CCN(c3ccc(OC)cc3)CC2)c2ccc(Cl)cc21 | 221 µM | 12.8 µM (≈ 6.25 µg/mL) | 13.1 µM |  | 
O=C1/C(=N\NC(=S)NO)c2cc(F)ccc2N1CN1CCOCC1 | 465 µM | 4.41 µM (≈ 1.56 µg/mL) | 61.4 µM |  | 
CONC(=S)N/N=C1\C(=O)N(CN(C)C)c2ccc(C)cc21 | 622 µM | 19.4 µM (≈ 6.25 µg/mL) | 64.1 µM |  | 
CONC(=S)N/N=C1\C(=O)N(CN(C)C)c2ccc(Cl)cc21 | 552 µM | 18.3 µM (≈ 6.25 µg/mL) | 57.9 µM |  | 
CCn1cc(C(=O)O)c(=O)c2cc(F)c(N3CCN(CN4C(=O)/C(=N\NC(=S)NO)c5cc(F)ccc54)C(C)C3)c(F)c21 (configuration not stated) | 187 µM | 0.65 µM (≈ 0.401 µg/mL) | 9.93 µM | 36.9 µM (≈ 22.8 µg/mL) | 0.65 µM (≈ 0.401 µg/mL)
O=C1/C(=N\NC(=S)NO)c2cc(Cl)ccc2N1CN1CCOCC1 | 348 µM | 6.11 µM (≈ 2.26 µg/mL) | 35.1 µM |  | 
CONC(=S)N/N=C1\C(=O)N(CN2CCN(c3ccccc3)CC2)c2ccc(Cl)cc21 | 267 µM | 13.6 µM (≈ 6.25 µg/mL) | 17.7 µM |  | 
CCn1cc(C(=O)O)c(=O)c2cc(F)c(N3CCN(CN4C(=O)/C(=N\NC(=S)NOC)c5cc(F)ccc54)CC3)cc21 | 144 µM | 0.67 µM (≈ 0.402 µg/mL) | 10.5 µM | 17 µM (≈ 10.2 µg/mL) | 4.25 µM (≈ 2.55 µg/mL)
O=C1/C(=N\NC(=S)NO)c2cc(Cl)ccc2N1CN1CCN(c2ccccc2)CC1 | 273 µM | 28.1 µM (≈ 12.5 µg/mL) | 28.3 µM |  | 
Cc1ccc2c(c1)/C(=N/NC(=S)NO)C(=O)N2CN(C)C | 651 µM | 81.3 µM (≈ 25 µg/mL) | 113 µM |  | 
CONC(=S)N/N=C1\C(=O)N(CN2CCOCC2)c2ccc(C)cc21 | 365 µM | 4.29 µM (≈ 1.56 µg/mL) | 45.1 µM |  | 
CCn1cc(C(=O)O)c(=O)c2cc(F)c(N3CCN(CN4C(=O)/C(=N\NC(=S)NOC)c5cc(C)ccc54)CC3)cc21 | 238 µM | 1.31 µM (≈ 0.78 µg/mL) | 11.4 µM |  | 
CCn1cc(C(=O)O)c(=O)c2cc(F)c(N3CCN(CN4C(=O)/C(=N\NC(=S)NOC)c5cc(C)ccc54)C(C)C3)c(F)c21 (configuration not stated) | 156 µM | 1.24 µM (≈ 0.778 µg/mL) | 5.74 µM |  | 
CCN(CC)CN1C(=O)/C(=N\NC(=S)NO)c2cc(C)ccc21 | 534 µM | 11.8 µM (≈ 3.97 µg/mL) | 57.6 µM |  | 
CN(C)CN1C(=O)/C(=N\NC(=S)NO)c2cc(F)ccc21 | 599 µM | 10.1 µM (≈ 3.13 µg/mL) | 47.2 µM |  | 
CONC(=S)N/N=C1\C(=O)N(CN(C)C)c2ccc(F)cc21 | 560 µM | 9.62 µM (≈ 3.13 µg/mL) | 37.8 µM |  | 
COc1c(N2CCN(CN3C(=O)/C(=N\NC(=S)NO)c4cc(F)ccc43)C(C)C2)c(F)cc2c(=O)c(C(=O)O)cn(C3CC3)c12 (configuration not stated) | 206 µM | 0.16 µM (≈ 0.103 µg/mL) | 4.18 µM |  | 
CONC(=S)N/N=C1\C(=O)N(CN2CCN(c3ccccc3)CC2)c2ccc(C)cc21 | 276 µM | 12.4 µM (≈ 5.42 µg/mL) | 17.3 µM |  | 
Cc1ccc2c(c1)/C(=N/NC(=S)NO)C(=O)N2CN1CCN(c2ccccc2)CC1 | 420 µM | 14.7 µM (≈ 6.25 µg/mL) | 19.3 µM |  | 
CCn1cc(C(=O)O)c(=O)c2cc(F)c(N3CCN(CN4C(=O)/C(=N\NC(=S)NOC)c5cc(F)ccc54)C(C)C3)c(F)c21 (configuration not stated) | 178 µM | 0.63 µM (≈ 0.398 µg/mL) | 4.43 µM |  | 
COc1ccc(N2CCN(CN3C(=O)/C(=N\NC(=S)NO)c4cc(F)ccc43)CC2)cc1 | 260 µM | 6.83 µM (≈ 3.13 µg/mL) | 14.7 µM |  | 
CONC(=S)N/N=C1\C(=O)N(CN2CCN(c3cc4c(cc3F)c(=O)c(C(=O)O)cn4C3CC3)CC2)c2ccc(Cl)cc21 | 143 µM | 0.64 µM (≈ 0.402 µg/mL) | 11 µM |  | 
Cc1ccc2c(c1)/C(=N/NC(=S)NO)C(=O)N2CN1CCN(c2cc3c(cc2F)c(=O)c(C(=O)O)cn3C2CC2)CC1 | 304 µM | 0.67 µM (≈ 0.398 µg/mL) | 20.9 µM | 12.1 µM (≈ 7.19 µg/mL) | 
CCN(CC)CN1C(=O)/C(=N\NC(=S)NO)c2cc(Cl)ccc21 | 562 µM | 70.3 µM (≈ 25 µg/mL) | 121 µM |  | 
CCn1cc(C(=O)O)c(=O)c2cc(F)c(N3CCN(CN4C(=O)/C(=N\NC(=S)NO)c5cc(F)ccc54)CC3)cc21 | 208 µM | 1.33 µM (≈ 0.779 µg/mL) | 18.4 µM |  | 
CCn1cc(C(=O)O)c(=O)c2cc(F)c(N3CCN(CN4C(=O)/C(=N\NC(=S)NOC)c5cc(Cl)ccc54)CC3)cc21 | 193 µM | 0.65 µM (≈ 0.4 µg/mL) | 19.2 µM | 19.6 µM (≈ 12.1 µg/mL) | 0.63 µM (≈ 0.388 µg/mL)

Compound | CC50 at 120 h [1] | MIC [2] | EC50 [3] | MIC [4] | MIC [5]
CCn1cc(C(=O)O)c(=O)c2cc(F)c(N3CCN(CN4C(=O)/C(=N\NC(=S)NO)c5cc(Cl)ccc54)CC3)cc21 | 186 µM | 1.3 µM (≈ 0.783 µg/mL) | 27.2 µM |  | 
CONC(=S)N/N=C1\C(=O)N(CN2CCN(c3ccc(OC)cc3)CC2)c2ccc(F)cc21 | 276 µM | 6.14 µM (≈ 2.9 µg/mL) | 12.7 µM |  | 
CCN(CC)CN1C(=O)/C(=N\NC(=S)NOC)c2cc(F)ccc21 | 490 µM | 4.41 µM (≈ 1.56 µg/mL) | 29.7 µM |  | 
CONC(=S)N/N=C1\C(=O)N(CN2CCN(c3cc4c(cc3F)c(=O)c(C(=O)O)cn4C3CC3)CC2)c2ccc(F)cc21 | 255 µM | 0.31 µM (≈ 0.19 µg/mL) | 11.4 µM |  | 
COc1c(N2CCN(CN3C(=O)/C(=N\NC(=S)NO)c4cc(Cl)ccc43)C(C)C2)c(F)cc2c(=O)c(C(=O)O)cn(C3CC3)c12 (configuration not stated) | 234 µM | 1.19 µM (≈ 0.783 µg/mL) | 15.3 µM |  | 
Cc1ccnc2c1NC(=O)c1cccnc1N2C1CC1 [NEVIRAPINE] | 156 µM |  | 0.13 µM |  | 
O=C(O)c1cn(C2CC2)c2cc(N3CCN(CN4C(=O)/C(=N\NC(=S)NO)c5cc(Cl)ccc54)CC3)c(F)cc2c1=O | 229 µM | 2.54 µM (≈ 1.56 µg/mL) | 33.4 µM |  | 
O=C(O)c1cn(C2CC2)c2cc(N3CCN(CN4C(=O)/C(=N\NC(=S)NO)c5cc(F)ccc54)CC3)c(F)cc2c1=O | 222 µM | 0.33 µM (≈ 0.197 µg/mL) | 16.5 µM | 13.1 µM (≈ 7.82 µg/mL) | 3.27 µM (≈ 1.95 µg/mL)
CONC(=S)N/N=C1\C(=O)N(CN2CCOCC2)c2ccc(Cl)cc21 | 322 µM | 4.06 µM (≈ 1.56 µg/mL) | 28.4 µM |  | 
CCn1cc(C(=O)O)c(=O)c2cc(F)c(N3CCN(CN4C(=O)/C(=N\NC(=S)NOC)c5cc(Cl)ccc54)C(C)C3)c(F)c21 (configuration not stated) | 180 µM | 1.2 µM (≈ 0.778 µg/mL) | 9.26 µM |  | 
O=C1/C(=N\NC(=S)NO)c2cc(Cl)ccc2N1CN1CCN(c2ccc(Cl)cc2)CC1 | 268 µM | 13 µM (≈ 6.25 µg/mL) | 11.1 µM |  | 
CCN(CC)CN1C(=O)/C(=N\NC(=S)NOC)c2cc(Cl)ccc21 | 454 µM | 16.9 µM (≈ 6.25 µg/mL) | 58.4 µM |  | 
COc1ccc(N2CCN(CN3C(=O)/C(=N\NC(=S)NO)c4cc(C)ccc43)CC2)cc1 | 321 µM | 13.8 µM (≈ 6.25 µg/mL) | 15 µM |  | 
CCn1cc(C(=O)O)c(=O)c2cc(F)c(N3CCN(CN4C(=O)/C(=N\NC(=S)NO)c5cc(Cl)ccc54)C(C)C3)c(F)c21 (configuration not stated) | 209 µM | 1.23 µM (≈ 0.78 µg/mL) | 23.2 µM |  | 
CONC(=S)N/N=C1\C(=O)N(CN2CCN(c3c(F)cc4c(=O)c(C(=O)O)cn(C5CC5)c4c3OC)CC2C)c2ccc(F)cc21 (configuration not stated) | 171 µM | 0.15 µM (≈ 0.0984 µg/mL) | 1.88 µM |  | 
CCn1cc(C(=O)O)c(=O)c2cc(F)c(N3CCN(CN4C(=O)/C(=N\NC(=S)NO)c5cc(C)ccc54)CC3)cc21 | 327 µM | 1.34 µM (≈ 0.779 µg/mL) | 16.9 µM |  | 
CO[C@H]1/C=C/O[C@@]2(C)Oc3c(C)c(O)c4c(O)c(c(/C=N/N5CCN(C)CC5)c(O)c4c3C2=O)NC(=O)/C(C)=C\C=C\[C@H](C)[C@H](O)[C@@H](C)[C@@H](O)[C@@H](C)[C@H](OC(C)=O)[C@@H]1C [RIFAMPIN] |  |  |  | 15.2 µM (≈ 12.5 µg/mL) | 0.12 µM (≈ 0.0988 µg/mL)
COc1c(N2CCN(CN3C(=O)/C(=N\NC(=S)NO)c4cc(C)ccc43)C(C)C2)c(F)cc2c(=O)c(C(=O)O)cn(C3CC3)c12 (configuration not stated) | 276 µM | 0.63 µM (≈ 0.402 µg/mL) | 11.1 µM |  | 
CCN(CC)CN1C(=O)/C(=N\NC(=S)NO)c2cc(F)ccc21 | 521 µM | 9.22 µM (≈ 3.13 µg/mL) | 36.2 µM |  | 
O=C1/C(=N\NC(=S)NO)c2cc(F)ccc2N1CN1CCN(c2ccccc2)CC1 | 251 µM | 7.3 µM (≈ 3.13 µg/mL) | 19.6 µM |  | 
CONC(=S)N/N=C1\C(=O)N(CN2CCN(c3ccccc3)CC2)c2ccc(F)cc21 | 227 µM | 7.07 µM (≈ 3.13 µg/mL) | 18.1 µM |  | 
NNC(=O)c1ccncc1 [ISONIAZID] |  |  |  | 182 µM (≈ 25 µg/mL) | 0.36 µM (≈ 0.0494 µg/mL)
COc1ccc(N2CCN(CN3C(=O)/C(=N\NC(=S)NO)c4cc(Cl)ccc43)CC2)cc1 | 279 µM | 13.2 µM (≈ 6.25 µg/mL) | 21.3 µM |  | 
CONC(=S)N/N=C1\C(=O)N(CN2CCN(c3c(F)cc4c(=O)c(C(=O)O)cn(C5CC5)c4c3OC)CC2C)c2ccc(Cl)cc21 (configuration not stated) | 164 µM | 0.3 µM (≈ 0.202 µg/mL) | 7.14 µM |  | 
Cc1ccc2c(c1)/C(=N/NC(=S)NO)C(=O)N2CN1CCOCC1 | 572 µM | 8.96 µM (≈ 3.13 µg/mL) | 93.6 µM |  | 
CN(C)CN1C(=O)/C(=N\NC(=S)NO)c2cc(Cl)ccc21 | 610 µM | 76.3 µM (≈ 25 µg/mL) | 130 µM |  | 
